# Arr AP2 block – inhibitors of beta-arrestin/AP2 binding, primary screen, biochemical, GPCR trafficking, flow cytometry. FITC-arrestin peptide / GST-AP2 beads; AP2 beta2 appendage carries R879A mutation. AID 504490, 2011. actives 0.31% (n = 340,000). beta-arrestin 1 C-terminal peptide binding to AP2 beta2-adaptin appendage (human). inhibition, % at 10 µM;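 active means inhibition above a set limit, near 3 SD of compounds lacking own fluorescence, cut at about 54% in these data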;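 further: plate controls were DMSO wells for no effect and 5 µM unlabelled arrestin peptide for full effect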
#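 System: GST-tagged AP2 beta2-adaptin appendage (R879A) on 4 µm glutathione beads / Reagent: FITC-arrestin peptide, 50 nM / Detection: HyperCyt-sampled flow cytometry, FL1 channel, ex 488/em 535 nm / Timing: 12 min plus 1 h, RT / Buffer or medium: PBS plus Tween 20 (0.05%) and BSA (0.1%)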
# NR3A LBD binder – binders of NR3A ligand-binding domain, primary screen, biophysical, differential scanning fluorimetry, uHTS | actives 2.5% (n = 340,000) | NR3A LBD differential scanning fluorimetry, Tm shift; 0% = protein alone, 100% = glycine-bound protein | Tm shift relative to glycine control, % at 25 µM | Glutamate receptor ionotropic, NMDA 3A (GRIN3A) ligand-binding domain;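 active means melting temperature shift of at least 10% of the positive control shift, at one fixed dose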
# H9c2 protect – cardioprotection against H2O2-induced cell death, primary screen, uHTS, H9c2 cells, ATPLite luminescence; H9c2 cardiomyocytes, H2O2 injury protection, 2 h; protection from H2O2 cell death, % at 20 µM; actives 0.63% (n = 360,000); AID 588492, 2011;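 active means compounds giving at least 50% protection of heart cells from peroxide-induced death in the single-dose screen, raw or plate-pattern-corrected value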;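 further: 0% = DMSO wells with peroxide and 100% = DMSO wells without peroxide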
# FAS-TE inh – FAS thioesterase domain inhibitors, primary screen, biochemical, fluorescence intensity, uHTS; Fatty acid synthase (Homo sapiens), P49327; recombinant FAS-TE, OMFH fluorogenic substrate, fluorescence endpoint; inhibition, % at 15 µM; actives 0.67% (n = 360,000); AID 602261, 2012;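 active means compounds whose normalised, plate-corrected inhibition of enzyme fluorescence in the single-dose primary screen is 50% or more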;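 further: 0% = DMSO with enzyme and 100% = substrate without enzyme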
# hiPSC survival – enhancers of single-cell hiPSC survival, primary screen, ATPlite luminescence; 100% = ROCK inhibitor wells, 0% = DMSO; survival enhancement, % at 20 µM; actives 0.044% (n = 360,000); AID 602274, 2012; in the data active means survival enhancement above about 18%;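 further: cells exposed to compounds for 16 hours before the ATP read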
# SENP1 FRET inh – human SENP1 catalytic domain inhibitors, primary screen, biochemical, FRET, uHTS; recombinant SENP1 catalytic domain, CyPet-SUMO1-YPet FRET cleavage; inhibition, % at 10 µM; actives 0.21% (n = 360,000);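 active means inhibition at least 30% at 10 µM, raw YFP signal under a set limit, fluorescence ratio 0.5 to 1.5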;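 further: 0% = enzyme with DMSO and 100% = no enzyme wells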
# Target sequence (Q9P0U3 419-644 limits assumed): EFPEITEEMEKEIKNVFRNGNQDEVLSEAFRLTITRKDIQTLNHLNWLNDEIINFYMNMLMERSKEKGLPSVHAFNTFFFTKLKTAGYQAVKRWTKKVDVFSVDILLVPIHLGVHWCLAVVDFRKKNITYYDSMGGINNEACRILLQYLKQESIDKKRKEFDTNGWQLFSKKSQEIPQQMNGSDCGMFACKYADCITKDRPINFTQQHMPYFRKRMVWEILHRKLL
#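 material = recombinant human SENP1 catalytic domain, His6-tagged | quantity = 20 pM enzyme | reagent = 25 nM SUMO1 FRET substrate | compound dosing = 10 µM single point, 0.5% DMSO | timing = 50 min enzyme reaction, room temperature, light-protected | detection = FRET, CFP and YFP emission | control set = no-enzyme low, enzyme-DMSO high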
# FAS-TE conf – FAS thioesterase domain inhibitors, confirmation, biochemical, fluorescence intensity, single concentration; shares compounds with FAS-TE inh; recombinant FAS-TE, OMFH fluorogenic substrate; inhibition, % at 15 µM; actives 45% (n = 2,300); AID 624325, 2012;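 active means compounds inhibiting the enzyme by at least 50% at 15 µM in any one of the replicates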;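 further: 0% = enzyme with DMSO only and 100% = wells lacking enzyme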
# Active calls of the source: *; . = no result shown. An excerpt weighted towards active compounds, which were near 4% of everything screened.
SMILES,Arr AP2 block,NR3A LBD binder,H9c2 protect,FAS-TE inh,hiPSC survival,SENP1 FRET inh,FAS-TE conf
CCOC(=O)CN(C(=O)COc1nc(-c2ccccc2)cc(C)c1C#N)c1ccccc1,10.8,-1.9,1.5,59.3*,-0.1,8.6,30.2
O=C(NCC(F)(F)F)c1cc2c(c(-c3cccc(-c4ccccc4F)c3)n1)[C@H](CCO)N(C(=O)CC1CC1)C2,.,.,.,6.8,-0.3,0.8,.
O=C(CSc1ccc([N+](=O)[O-])cn1)Nc1ccc2c(c1)OCO2,-4.9,-1.0,-4.9,86.1*,-0.1,1.5,56.6*
COc1ccc2c(c1)OC[C@H]1[C@H]2N2C(=O)c3cc(Cl)ccc3NC(=O)[C@@]2(C)[C@H]1c1ccccc1,-4.3,-3.1,-4.7,66.6*,1.2,-2.3,16.9
CC(C)(C)OC(=O)N1CCC(C(=O)O)CC1,26.6,2.5,-3.4,-8.2,0.9,0.2,.
O=C1CCN(CC2CCCCC2)C=C1C(=O)c1ccccc1,-9.9,-0.5,9.5,-12.9,-1.7,-1.4,.
COc1ccc(C2CC(c3ccc(Cl)cc3)=NN2C(=O)c2cccc([N+](=O)[O-])c2)cc1 (centres undefined),28.1,-2.2,-10.6,28.6,-1.3,1.1,.
Cc1cccc(NC(=O)CN2C(=O)S/C(=C\C(=O)Nc3ccc(Cl)cc3)C2=O)c1,-3.4,8.8,-0.7,-2.8,-1.3,28.9,.
O=c1cc(CN2CCN(c3ccc(Cl)c(Cl)c3)CC2)c2c(ccc3ccccc32)o1,.,.,-0.6,25.7,0.8,-0.8,.
CC(=O)c1cccc(-c2ccnc3c2CC(C(=O)Nc2ccc(F)c(Cl)c2)O3)c1 (centres undefined),.,.,-8.5,60.5*,-3.9,0.5,58.0*
O=C(Oc1ccccc1C(=O)Nc1ccccc1)c1ccc(Br)c([N+](=O)[O-])c1,6.8,1.7,-5.7,78.4*,-3.6,1.3,76.1*
O=C(CCc1nc2ccccc2c(=O)[nH]1)OCc1ccccc1F,-1.9,-7.9,25.1,-20.9,3.3,-0.2,.
CCOC1=C2[C@@H](CN(S(=O)(=O)c3ccc(C)cc3)[C@H]2c2ccc(CC)cc2)[C@H]2C(=O)N(c3ccccc3)C(=O)[C@H]2C1,.,.,2.3,50.4*,0.9,9.8,9.7
Cc1cc2ncn(/N=C/c3ccc(-c4ccccc4)o3)c2cc1C,5.7,-3.3,16.9,50.2*,-0.6,1.3,47.1
CCc1ccc2c(CN3CCOCC3)cc(=O)oc2c1,16.3,-5.2,-3.5,-7.7,0.2,1.4,.
Cc1nn(Cc2ccc([N+](=O)[O-])cc2)c(=O)n1-c1cccc(Cl)c1,3.7,-1.6,-3.8,65.6*,-0.4,1.1,75.1*
CN(C)CCN(C(=O)c1ccc2ccccc2c1)c1nc2ccc(Br)cc2s1,47.1,-1.1,4.6,15.7,1.3,2.5,.
COc1cc2c(C)nc3c(c(C)nn3-c3ccccc3)c2cc1OC,-1.0,-8.2,-1.1,3.4,4.6,-59.7,.
O=C1OCCN1C(=O)[C@H]1[C@H](c2ccc([N+](=O)[O-])cc2)C(c2ccccc2)=NN1c1ccccc1,-1.9,3.4,49.3,78.0*,-1.3,0.1,19.5
C[C@]12C(=O)N(c3ccc(Cl)cc3)C(=O)N1[C@@H]1c3ccccc3OC[C@@H]1[C@H]2c1ccccc1,4.5,1.6,-3.3,54.9*,-2.1,1.8,31.6
CCOC(=O)N1CCN(c2cc(NCCC(=O)O)c3c4c(onc24)-c2ccccc2C3=O)CC1,26.5,2.1,-1.4,-77.3,-1.1,100.3,.
